SMILES strings stand for the structures.

This note sets out measurements from ChEMBL document CHEMBL3822412, “Exploiting Protein Conformational Change to Optimize Adenosine-Derived Inhibitors of HSP70” (J Med Chem, 2016).

The first test deals with Heat shock cognate 71 kDa protein (Homo sapiens, UniProt P11142). Nature of the test: Binding affinity to human truncated HSC70 NBD (1 to 381 residues) by SPR analysis. To be noted: read-out: Kd. An outline of the steps: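 Human HSC70-NBD (residues 1-381) amine-coupled to a CM5 chip to ~5000 RU, with 750 µM ADP present during coupling. Running buffer PBS pH 7.4 with 0.05% Tween20 and 5% DMSO. Eight-point dose response over 50–2000, 5–200 or 0.0625–2.5 µM. Flow 30 µL/min, 60 s injection, 120 s dissociation, no regeneration, unmodified reference cell. KD taken from equilibrium binding curves fitted to a 1:1 model. Geometric mean ± SEM, n≥3.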
Chain of Heat shock cognate 71 kDa protein (P11142 whole entry, the tested form may be a part): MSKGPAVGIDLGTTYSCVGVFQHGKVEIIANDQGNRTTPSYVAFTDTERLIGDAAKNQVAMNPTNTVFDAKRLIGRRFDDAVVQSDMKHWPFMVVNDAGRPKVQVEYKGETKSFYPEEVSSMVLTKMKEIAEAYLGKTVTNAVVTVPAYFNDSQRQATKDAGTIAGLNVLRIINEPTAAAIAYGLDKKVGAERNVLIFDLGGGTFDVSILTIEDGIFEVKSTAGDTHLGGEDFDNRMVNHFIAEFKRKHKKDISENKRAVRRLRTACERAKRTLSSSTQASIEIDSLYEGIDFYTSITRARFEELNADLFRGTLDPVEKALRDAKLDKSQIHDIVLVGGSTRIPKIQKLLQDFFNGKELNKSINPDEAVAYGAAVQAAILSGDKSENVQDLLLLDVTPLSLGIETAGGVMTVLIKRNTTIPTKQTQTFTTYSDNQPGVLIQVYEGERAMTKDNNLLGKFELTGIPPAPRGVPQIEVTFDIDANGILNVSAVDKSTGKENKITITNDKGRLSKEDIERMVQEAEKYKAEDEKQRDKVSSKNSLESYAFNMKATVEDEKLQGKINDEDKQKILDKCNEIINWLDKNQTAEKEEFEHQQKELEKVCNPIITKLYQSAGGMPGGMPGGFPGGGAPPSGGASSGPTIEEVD
For orientation: Surface plasmon resonance follows binding to a sensor surface in real time, without labels.
On to `Nc1ncnc2c1nc(N)n2[C@@H]1O[C@H](CO)[C@@H](O)[C@H]1O`, for which the Kd is 7 µM.
For the compound `Nc1ncnc2c1ncn2[C@@H]1O[C@H](COP(=O)(O)OP(=O)(O)O)[C@@H](O)[C@H]1O` [ADENOSINE DIPHOSPHATE], the Kd turned out to be 0.32 µM.
Regarding `CNc1nc2c(N)ncnc2n1[C@@H]1O[C@H](CO)[C@@H](O)[C@H]1O`, the Kd came to 17 µM.
Same read-out and setting: to `CNc1c(C(N)=O)c2c(N)ncnc2n1[C@@H]1O[C@H](CO)[C@@H](O)[C@H]1O` belongs 30 µM.
On the same count and under the same terms, then `Nc1ncnc2c1nc(NCc1ccc3ncccc3c1)n2[C@@H]1O[C@H](CO)[C@@H](O)[C@H]1O`, with 0.72 µM.
On the same count and under the same terms, to `Nc1ncnc2c1ncn2[C@@H]1O[C@H](CO)[C@@H](O)[C@H]1O` [ADENOSINE] belongs 110 µM; to `CN(C)c1nc2c(N)ncnc2n1[C@@H]1O[C@H](CO)[C@@H](O)[C@H]1O`, more than 1000 µM.
Turning to `CNc1c(C#N)c2c(N)ncnc2n1[C@@H]1O[C@H](CO)[C@@H](O)[C@H]1O`, the Kd was 3.3 µM.
Take `Nc1ncnc2c1nc(NCc1ccc(F)cc1)n2[C@@H]1O[C@H](CO)[C@@H](O)[C@H]1O`: the Kd turned out to be 0.46 µM.
On the same count and under the same terms, to `Cc1ccc(CNc2nc3c(N)ncnc3n2[C@@H]2O[C@H](CO)[C@@H](O)[C@H]2O)cc1` belongs 0.3 µM.
The same measure, in the same setting: then `Nc1ncnc2c1nc(NCc1ccc(Cl)cc1)n2[C@@H]1O[C@H](CO)[C@@H](O)[C@H]1O`, with 0.28 µM; and `Nc1ncnc2c1nc(NCc1ccc(Cl)c(Cl)c1)n2[C@@H]1O[C@H](CO)[C@@H](O)[C@H]1O`, with 3.5 µM; and `CNc1nc2c(N)ncnc2n1[C@@H]1O[C@H](C)[C@@H](O)[C@H]1O`, with 27 µM.
For the compound `C[C@H]1O[C@@H](n2cnc3c(N)ncnc32)[C@H](O)[C@@H]1O` [5'-Deoxyadenosine], the Kd amounted to 130 µM.
Still for that read-out and setting: then `COc1nc2c(N)ncnc2n1[C@@H]1O[C@H](CO)[C@@H](O)[C@H]1O`, with more than 1000 µM; and `N#Cc1c(NCc2ccccc2)n([C@@H]2O[C@H](CO)[C@@H](O)[C@H]2O)c2ncnc(N)c12`, with 2.8 µM; and `Nc1ncnc2c1nc(NCc1ccccc1)n2[C@@H]1O[C@H](CO)[C@@H](O)[C@H]1O`, with 1.4 µM.

The test is the same for the next values; noted with them: read-out: pKd (converted).
Take `Nc1ncnc2c1ccn2[C@@H]1O[C@H](CO)[C@@H](O)[C@H]1O` [TUBERCIDIN]: the Kd was 28.2 µM.
Regarding `N#Cc1cn([C@@H]2O[C@H](CO)[C@@H](O)[C@H]2O)c2ncnc(N)c12` [TOYOCAMYCIN], the Kd was 91.2 µM.
The same measure, in the same setting: then `NC(=O)c1cn([C@@H]2O[C@H](CO)[C@@H](O)[C@H]2O)c2ncnc(N)c12` [SANGIVAMYCIN], with 3.24 µM.
